Test results reported in ChEMBL document CHEMBL4477186, “Structurally Diverse Metabolites from the Soft Coral Sinularia verruca Collected in the South China Sea” (J Nat Prod, 2016).
The source made the active and inactive calls. The rule behind the calls is not given here.

Tests used:
[1] = tested on: Human immunodeficiency virus 1; assay: Antiviral activity against HIV1 infected in human CEM-SS cells assessed as inhibition of virus-induced cytopathic effect after 6 days by XTT assay; assay type: functional, organism-based; details: for EC50: Human immunodeficiency virus 1, CEM-SS, 144 h
In short: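 NCI XTT-tetrazolium primary anti-HIV screen. CEM-SS cells kept in phenol red-free RPMI 1640 with 5% FBS, gentamicin and 2 mM L-glutamine; 1 × 10⁴ cells per well infected with HIV-1 RF (Haitian variant) at MOI 0.6. Compounds predissolved in DMSO, diluted in medium; AZT positive control. Quadruplicate infected wells, 6 days, 37 °C, 5% CO₂; cell growth by XTT; EC50 and maximal protection derived.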

[2] = tested on: Peritoneal macrophage; assay: Antiinflammatory activity against C57BL6J mouse peritoneal macrophages assessed as inhibition of LPS-induced NO production incubated for 1 hr followed by stimulation with LPS for 24 hrs by Griess assay; assay type: functional, cell-based
In short: (§1)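 Mouse peritoneal macrophages stimulated with lipopolysaccharide; nitric oxide production measured following an earlier protocol. Test compounds taken from 30 mM DMSO stocks and diluted to 1–30 μM final. Dexamethasone in DMSO served as positive control.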

[3] = tested on: CEM-SS; assay: Cytotoxicity against human CEM-SS cells assessed as growth inhibition after 6 days by XTT assay; assay type: cell-based; details: 144 h
In short: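 Uninfected CEM-SS cells (1 × 10⁴ per well, duplicate wells) grown alongside the infected cultures in phenol red-free RPMI 1640 with 5% FBS, gentamicin and 2 mM L-glutamine. Compounds diluted from DMSO into medium. Incubation 6 days at 37 °C under 5% CO₂; growth estimated by XTT read-out; IC50 derived.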

[4] = tested on: Peritoneal macrophage; assay: Antiinflammatory activity against C57BL6J mouse peritoneal macrophages assessed as inhibition of LPS-induced NO production at 30 uM incubated for 1 hr followed by stimulation with LPS for 24 hrs by Griess assay; assay type: functional; in short: as §1

| SMILES | %max [1] [%] | EC50 [1] [µM] | IC50 [2] [µM] | IC50 [3] [µM] | inhibition [1] | inhibition at 30 µM [4] [%] |
| --- | --- | --- | --- | --- | --- | --- |
| CCCCC[C@@]1(O)C(C)=C(C)C(=O)[C@H]1CO (relative stereo) | 86 | 34 | 28 | 79 | – | – |
| CC1=C[C@@]2(C=C(C)[C@@H]3CC[C@@]4(C)Oc5cc(C)c(O)cc5[C@@H]2[C@@H]34)OC1=O | – | – | – | – | inactive | < 50 |
| C/C1=C/C2=C(CC(C)(C)C2)[C@H](C)CC[C@@H]1O | – | – | – | – | inactive | < 50 |
| CCO[C@@]1(CCCCCCCCCCCCC(=O)O)OC(=O)C(C)=C1C | – | – | – | – | inactive | < 50 |
| CC(=O)CC/C=C(/C)C[C@@H]1CC(C)(C)CC1=O | – | – | – | – | inactive | < 50 |
| C=C1C(=O)C(C)=C(C)[C@@]1(O)CCCCC | 52 | 5.8 | – | 6.3 | – | < 50 |
| COC(=O)C(C)CCCC1(C)CCc2c(C)c(O)c(C)c(C)c2O1 (stereo not given) | – | – | – | – | inactive | < 50 |
| CCCC[C@@H]1C(=O)C(C)=C(C)[C@]12CCC(=O)O2 | – | – | – | – | inactive | < 50 |
| CCCC[C@@H]1C(=O)C(C)=C(C)[C@]1(O)CCC(=O)OCC | – | – | 24 | – | inactive | – |
| CCOC(=O)C1=CN2CC[C@]3(O)c4ccccc4N([C@H]1C)[C@H]23 | – | – | – | – | inactive | < 50 |
| COC(=O)C(C)CCCC(C)(O)CCC1=C(C)C(=O)C(C)=C(C)C1=O (stereo not given) | – | – | – | – | inactive | < 50 |
| C/C(=C\CC[C@]1(C)C=Cc2cc(O)c(C)cc2O1)Cc1cc(C)co1 [CAPILLOBENZOPYRANOL] | – | – | – | – | inactive | < 50 |
| C[C@@H]1CC[C@]2(O)O[C@]13CC(C)(C)CC3=C[C@@]2(C)O | – | – | – | – | inactive | < 50 |
| CCOC(=O)CCCCCCCCCCCC[C@]1(O)OC(=O)C(C)=C1C | – | – | – | – | inactive | < 50 |
| CCCCC[C@@]1(O)C(C)=C(C)C(=O)[C@H]1COCC (relative stereo) | 75 | 30 | 26 | 66 | – | – |
| CCOC(=O)CC[C@]1(O)OC(=O)C(C)=C1C | – | – | – | – | inactive | < 50 |
| CCCCC[C@]1(O)OC(=O)C(C)=C1C | – | – | – | – | inactive | < 50 |
